# Bioassay records as filed in PubChem.
# Compounds with a hit are over-represented: about 1.4% of the library has one in this group of screens.
# NR2E3 ag-1: agonists of human nuclear receptor NR2E3 | actives 0.12% (n = 320,000) | inhibition of corepressor binding, % at 4.78 µM | GST-NR2E3/biotin-RetCOR TR-FRET, 1536-well;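 active = percent inhibition above the cutoff of mean plus 3 SD of all tested compounds, set per screening campaign, cut at about 20% in these data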
# Target sequence (Q9Y5X4 whole entry, looked up): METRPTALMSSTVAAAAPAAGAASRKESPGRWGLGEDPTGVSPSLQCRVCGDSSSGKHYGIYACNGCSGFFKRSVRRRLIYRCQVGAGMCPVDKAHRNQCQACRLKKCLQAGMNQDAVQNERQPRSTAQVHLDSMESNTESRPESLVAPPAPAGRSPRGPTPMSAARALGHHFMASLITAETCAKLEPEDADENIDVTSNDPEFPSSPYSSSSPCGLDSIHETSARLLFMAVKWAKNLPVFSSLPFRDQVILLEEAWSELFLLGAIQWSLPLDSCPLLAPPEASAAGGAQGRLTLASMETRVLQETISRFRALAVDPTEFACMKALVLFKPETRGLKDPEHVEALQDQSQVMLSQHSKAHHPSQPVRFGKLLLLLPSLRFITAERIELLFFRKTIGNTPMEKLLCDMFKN
#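 Material: NR2E3–RetCOR corepressor complex / Amount: 1.35 nM GST-NR2E3 / Medium: Tris pH 7.5 / Compound: single nominal compound dose of 4.8 µM / Incubation: 5 h at 4 °C / Technique: TR-FRET, Eu(K)-anti-GST donor, streptavidin-D2 acceptor, ex 340, em 617/671 nm / Read-out basis: percent loss of FRET ratio relative to control wells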
# PG9 Ab binder: PG9 antibody binding by small molecule; AID 624416; actives 0.43% (n = 360,000); TR-FRET gp120-PG9 antibody binding; inhibition, % at 6.7 µM; in the data active = inhibition above about 8.5%
# NR1D1 modulator: Rev-erb alpha (human) modulation; P20393; Rev-erbα–FITC-DNA binding, fluorescence polarization, 90 min; activity, % at 10 µM; actives 0.79% (n = 370,000);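 active = activity above about 14%, limit read from the data; passing the limit was not always enough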
# NR2E3 ag-2: agonists of human NR2E3 nuclear receptor | Q9Y5X4 | CHO-S Gal4-NCOR/VP16-NR2E3 two-hybrid, luciferase | inhibition of corepressor binding, % at 3.98 µM | actives 0.35% (n = 360,000) | AID 602229;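 active = inhibition above the mean of all tested compounds plus 3 SD, cut at about 70% in these data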;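 note: higher means lower luciferase signal from less NR2E3 corepressor binding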
# NR2E3 agonist cf: confirmation of human NR2E3 nuclear receptor agonists. shares compounds with NR2E3 ag-1. cell-free NR2E3 corepressor release, TR-FRET, 5 h. activation (reported as inhibition), % at 3.98 µM. actives 39% (n = 360). AID 2379; in the data active = activation above about 20%
# PPARg-NCOR2 ctr: releases PPARgamma from NCOR2 in NR2E3 counter-screen. shares compounds with NR2E3 ag-1. TR-FRET PPARg-NCOR2 coregulator interaction, biochemical. inhibition, % at 3.98 µM. actives 45% (n = 360). AID 504787; in the data active = inhibition above about 20%
# Hits are given with their value; i = inactive; nt = not tested or not shown.
SMILES,NR2E3 ag-1,PG9 Ab binder,NR1D1 modulator,NR2E3 ag-2,NR2E3 agonist cf,PPARg-NCOR2 ctr
CCN(CC(=O)NC(C)(C)C)C(=O)c1cccc(S(=O)(=O)N2CC3(C)CC2CC(C)(C)C3)c1 (centres undefined),nt,i,i,i,nt,nt
CC1Cc2nc(SCC(=O)Nc3nccs3)n(C)c(=O)c2S1 (centres undefined),21,i,i,i,i,i
OC[C@@H]1CN(Cc2ccc(Cl)cc2)C[C@H](n2cnc3c(NCc4ccco4)ncnc32)O1,nt,i,i,i,nt,nt
O=C(NN1C(=O)/C(=C/C=C/c2ccco2)SC1=S)c1ccncc1,25,i,i,i,i,i
CCOC(=O)c1sc(NC(=O)CSc2nc(C)cc(-c3ccccc3)n2)c(C#N)c1C,i,i,i,i,nt,nt
CCCCC1=CC2=C(c3ccco3)C(=O)C(C)(OC(=O)c3ccc(OC)cc3)C(=O)C2=CN1CCOC (centres undefined),i,i,i,i,nt,nt
CN1CCN(C(=O)/C(=C/c2cn(S(=O)(=O)N(C)C)c3ccccc23)NC(=O)c2ccccc2)CC1,i,i,i,i,nt,nt
N#CC1=C(N)SC(N)=C(C#N)C1c1ccoc1,36,nt,nt,nt,23,27
COC(=O)[C@]12C[C@H](CC(=O)NCCc3ccccc3OC)C(=O)N(CCC3=CCCCC3)C1=C[C@H](C(C)(C)C)O[C@@H]2C,nt,i,i,nt,nt,nt
COc1cccc(C(=O)Nc2ccc3ccccc3c2)c1,30,i,i,i,i,i
CCOc1ccc(NC(=S)Nc2ccc3nsnc3c2)cc1,31,i,i,i,i,i
NC(=O)C1CCN(C(=O)CN(c2cccc(C(F)(F)F)c2)S(=O)(=O)c2ccccc2)CC1,i,i,i,i,nt,nt
Cc1ccc(OCCCOc2ccc(Cl)cc2Cl)c([N+](=O)[O-])n1,nt,nt,i,nt,nt,nt
Cc1ccc(S(=O)(=O)NC(=O)NC(C)Cc2ccccc2)cc1 (centres undefined),i,i,i,i,nt,nt
CC(C)(C)c1ccc(/C=C/C(=O)Nc2nncs2)cc1,i,i,i,i,nt,nt
N#Cc1c(-c2ccc(F)cc2)cc(-c2ccccc2)nc1SCC(=O)NCC(=O)O,i,i,i,i,nt,nt
CCNC(=S)Nc1nc2c(cc1C(=O)OCC)CCCC2,21,i,i,i,27,20
CCN(CC)c1ccc2c(-c3ccc(S(=O)(=O)O)cc3S(=O)(=O)[O-])c3ccc(=[N+](CC)CC)cc-3oc2c1,46,nt,nt,i,41,48
COC(=O)c1cc(C)nc2c1C(=O)C(=O)C=C2N1CCOCC1,38,i,i,i,43,57
CC(C)N1C(=O)C2C(c3ccccc3O)NC(C)(C(=O)O)C2C1=O (centres undefined),i,i,i,i,nt,nt
O=C(/C=C/c1ccco1)NC(=S)Nc1ccc(C(=O)O)cc1,20,i,i,i,i,i
COc1ccccc1NS(=O)(=O)c1ccc(C(=O)NCC(c2ccccc2OC)N(C)C)cc1 (centres undefined),nt,i,i,i,nt,nt
COC(=O)c1c(NC(=S)Nc2cc(OC)c(Cl)cc2OC)sc2c1CCCCC2,20,i,i,i,i,i
O=C(NCc1ccccc1Cl)c1cccc2c1C(=O)c1ccc(-c3ccc(OC(F)(F)F)cc3)cc1S2(=O)=O,nt,nt,nt,i,nt,nt
CC(C)N(C(=O)Nc1ccc2nsnc2c1)C(C)C,38,i,i,nt,i,i
SMILES,NR2E3 ag-1,PG9 Ab binder,NR1D1 modulator,NR2E3 ag-2,NR2E3 agonist cf,PPARg-NCOR2 ctr
O=c1[nH]c(Nc2ccccc2)cc2ccccc12,27,i,i,i,i,i
N#Cc1c(-c2ccco2)c2c([nH]c1=S)CCCC2,39,i,i,i,i,23
CC1(C(=O)NS(=O)(=O)c2ccc(Cl)cc2)CCN1C(=O)Cc1ccc(Cl)cc1Cl (centres undefined),nt,i,i,i,nt,nt
COc1ccccc1/C=C/C(=C1/C(=O)N(c2ccccc2)N=C1C)c1ccc(C)cc1,i,i,i,i,nt,nt
C=CCn1c(SCC(=O)N(C)C2CCS(=O)(=O)C2)nnc1-c1ccccc1 (centres undefined),i,i,i,i,nt,nt
NS(=O)(=O)c1cc(C(=O)NC2CCSc3ccccc32)ccc1Cl (centres undefined),20,i,i,i,i,i
Cn1nc(-c2ccc(Cl)cc2)nc2c(=O)n(C)c(=O)nc1-2,37,nt,nt,nt,32,56
CCCCOC(=O)CSC1=C(C#N)C(c2ccccc2OCC)C(C#N)C(=O)N1 (centres undefined),22,nt,nt,i,i,36
CS(=O)(=O)Nc1ccc(-c2n[nH]c(=S)n2-c2ccccc2)cc1,27,i,i,i,i,i
Cc1onc(-c2c(Cl)cccc2Cl)c1C(=O)NC(=S)N1CCOCC1,i,i,i,i,nt,nt
O=C(CN1C(=O)COc2ccccc21)N(Cc1cccnc1)Cc1ccccc1F,31,nt,i,i,i,i
CNC(=O)/C=C/c1cc(C(=O)c2ccc(Cl)cc2Cl)cn1C,i,i,i,i,nt,nt
O=C(Nc1cccnc1)OC1CCCCC1,i,i,i,i,nt,nt
COCC1OS(=O)(=O)NC(CC(=O)SC(C)(C)C)C1C (centres undefined),i,i,i,i,nt,nt
COc1cccc2cc(C(=O)C3=C(O)C(=O)N(CCN4CCOCC4)C3c3cccs3)oc12 (centres undefined),24,i,i,i,21,i
Cc1cc(C(=O)COc2cccnc2[N+](=O)[O-])c(C)n1Cc1ccco1,i,i,i,i,nt,nt
CCOc1cccc(C2C(C(=O)c3ccc(C)o3)=C(O)C(=O)N2Cc2ccncc2)c1 (centres undefined),26,i,i,i,i,i
O=C(NCCCN1CCCC1=O)c1cc2nc(-c3ccco3)cc(C(F)(F)F)n2n1,22,i,i,i,i,i
CC(C)N(C=O)C1(C(=O)NC2CCCCC2)CCCCC1,i,i,i,i,nt,nt
CC(C)(C)C(=O)CSc1nc2c(c(-c3cccs3)c1C#N)CCC2,21,i,i,i,i,i
C=CCn1c(NC(=O)c2ccccc2Cl)c(C#N)c2nc3ccccc3nc21,38,i,i,i,i,42
CCCCCn1c(NC(=O)c2ccco2)c(S(=O)(=O)c2ccc(C)cc2)c2nc3ccccc3nc21,20,i,i,i,i,42
O=c1c2ccccc2n2c(-c3ccc(C(F)(F)F)cc3)nnc2n1Cc1ccccc1,i,i,i,i,nt,nt
CCCCC1=CC2=C(c3ccco3)C(=O)C(C)(OC(=O)c3ccc(OC)cc3)C(=O)C2=CN1Cc1ccc2c(c1)OCO2 (centres undefined),23,nt,nt,i,i,i
Cc1ccc(NC(=O)COC(=O)Cn2cnc3ccccc32)cc1S(=O)(=O)N(C)C,i,i,i,i,nt,nt
CN1CCN(CC(=O)N/N=C\c2c[nH]c3ccccc23)CC1,30,i,i,nt,i,i
O=C(O)c1ccc2c(c1)[C@@H]1C=CC[C@@H]1[C@H](c1ccccn1)N2,48,i,i,i,i,i
COc1ccc(NC(=S)Nc2ccc3nsnc3c2)cc1,29,i,i,i,i,i
O=C(Cc1c(Cl)cccc1Cl)Nc1ccncc1Cl,i,i,i,i,nt,nt
